Source: article PMC5161678 (Clinical cancer research : an official journal of the …, 2016)

Experiments:
CD5+CD19+ CLL B-cells = assay: CLL B-cell viability by Annexin V/PI staining in NLC cocultures; type: cell-based, human; details: for CLL viability: long-term NLC/CLL cocultures, ruxolitinib 5 μM, fedratinib 5 μM, pacritinib 1 μM
[1] = in vivo; cited from earlier work
CSF-1R [2] = target: T1, CSF-1R (Homo sapiens, UniProt P07333); assay: CSF-1R phosphorylation sandwich ELISA in CSF-1 treated monocytes; type: cell-based; details: recombinant CSF-1 10 ng/mL, 5 minutes, fedratinib 5 μM, pacritinib 1 μM
CSF-1R [3] = details: CSF-1R in vitro; cited from earlier work
nurse-like cells (NLC) = assay: NLC generation and survival in CLL patient PBMC cultures; type: cell-based, human; details: pacritinib 1 μM; for NLC survival: CLL PBMC cultured 7–10 days, ruxolitinib 5 μM; for NLC survival / intact NLC by morphology: fedratinib 5 μM; for intact NLC by morphology: established NLC cultures treated for 24 hours
Summary of the method: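 PBMC from CLL patients not on therapy were plated at 3–5 × 10^6 cells/mL in RPMI with 10% FBS at 37°C, 5% CO2 for 7–10 days, then given test compound or DMSO vehicle. NLC were counted by morphology in five high-power fields or as high forward/side-scatter events by flow cytometry. Viability was read by annexin V/PI. For some cultures, CLL cells were gently removed before treatment.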

lymphoma = details: cited from earlier work
CSF-1R [4] = target: T1, CSF-1R; assay: in vitro radiometric kinase assay; type: biochemical
ERK and AKT = ERK and AKT phosphorylation in CSF-1 treated monocytes; type: cell-based, human; details: pacritinib
Summary of the method: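 Healthy-donor monocytes were CD14 bead-selected from PBMC, cultured overnight, then stimulated 5 min with recombinant human CSF-1 (10 ng/mL) plus test compound or DMSO vehicle. Lysis buffer: Tris pH 7.5, EDTA, NaCl, NP-40, deoxycholate, SDS and protease/phosphatase inhibitors. SDS-PAGE on 5–12% gradient gels, PVDF transfer, 1 h milk block. Probed for total and pT308/pS473 AKT, and total and pT202/Y204 ERK1/2.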

[5] = system: monocyte-derived macrophages; assay: monocyte and monocyte-derived macrophage viability; type: cell-based, human

T1 sequence (P07333 20-972): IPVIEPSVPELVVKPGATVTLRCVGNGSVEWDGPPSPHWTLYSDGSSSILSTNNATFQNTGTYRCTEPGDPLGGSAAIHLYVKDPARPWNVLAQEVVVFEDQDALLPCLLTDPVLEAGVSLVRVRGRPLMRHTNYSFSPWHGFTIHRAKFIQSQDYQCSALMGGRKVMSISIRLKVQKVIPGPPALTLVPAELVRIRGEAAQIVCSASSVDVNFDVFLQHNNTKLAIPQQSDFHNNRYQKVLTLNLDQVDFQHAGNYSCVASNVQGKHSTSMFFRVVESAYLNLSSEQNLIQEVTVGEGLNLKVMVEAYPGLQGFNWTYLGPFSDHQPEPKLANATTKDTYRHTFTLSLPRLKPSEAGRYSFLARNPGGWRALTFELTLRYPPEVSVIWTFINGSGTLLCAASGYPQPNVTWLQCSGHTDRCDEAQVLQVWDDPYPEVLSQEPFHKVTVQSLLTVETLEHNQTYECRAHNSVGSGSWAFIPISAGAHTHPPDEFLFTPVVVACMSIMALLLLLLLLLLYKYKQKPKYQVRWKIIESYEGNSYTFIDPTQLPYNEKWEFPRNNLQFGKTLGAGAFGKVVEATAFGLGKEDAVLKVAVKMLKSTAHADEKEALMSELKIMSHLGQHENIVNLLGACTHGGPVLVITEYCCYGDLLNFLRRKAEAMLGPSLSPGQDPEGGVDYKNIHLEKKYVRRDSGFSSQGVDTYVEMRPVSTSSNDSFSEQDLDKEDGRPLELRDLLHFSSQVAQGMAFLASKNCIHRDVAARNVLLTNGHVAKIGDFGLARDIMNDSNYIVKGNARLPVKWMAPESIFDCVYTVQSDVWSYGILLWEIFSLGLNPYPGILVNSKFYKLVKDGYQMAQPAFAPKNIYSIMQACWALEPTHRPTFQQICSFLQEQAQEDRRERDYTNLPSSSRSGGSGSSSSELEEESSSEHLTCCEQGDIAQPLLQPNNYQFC

For `Cc1cnc(Nc2ccc(OCCN3CCCC3)cc2)nc1Nc1cccc(S(=O)(=O)NC(C)(C)C)c1` [fedratinib], the CLL viability (CD5+CD19+ CLL B-cells) is given as “significantly reduced”, the clinically achievable concentrations [1] is given as 1 to 5 µM and the “total CSF-1R phosphorylation” value (CSF-1R [2]) is given as “significantly reduced”. The IC50 (CSF-1R [3]) was greater than 1 µM, the NLC survival (nurse-like cells (NLC)) was “significant, and near total, loss” and the “intact NLC by morphology” value (nurse-like cells (NLC)) was “rarely observed”.

For `C1=C/COCc2cc(ccc2OCCN2CCCC2)Nc2nccc(n2)-c2cccc(c2)COC/1` [pacritinib], the CLL viability (CD5+CD19+ CLL B-cells) is listed as “significantly reduced”, the “induction of apoptosis in CLL samples” value (CD5+CD19+ CLL B-cells; paired CLL samples, ibrutinib 1 uM or pacritinib 1 uM) is listed as “significant increase” and the tolerability (lymphoma; patients with lymphoma) is listed as “well tolerated”. For the same compound, the clinical activity (lymphoma; various NHL, including CLL) was “clinical activity”, the IC50 (CSF-1R [4]) was less than 0.05 µM and the “IC50 (in words)” value (CSF-1R [4]; CSF-1R) was “low nanomolar range”. The “total CSF-1R phosphorylation” value (CSF-1R [2]) was “significantly reduced”, the NLC survival (nurse-like cells (NLC)) was “significant, and near total, loss” and the “viable NLC by annexin V/PI staining” value (nurse-like cells (NLC); CLL cells removed from established NLC cultures, 24 hours) was “viable NLC were no longer identified”. The “intact NLC by morphology” value (nurse-like cells (NLC)) was “rarely observed”, the “downstream phosphorylation of ERK and AKT” value (ERK and AKT) was “significantly impaired” and the “monocyte and monocyte-derived macrophage viability” value ([5]; CSF-1-treated monocytes, clinically achievable concentrations) was “significantly impaired”. The “signs of apoptotic cell death” value ([5]; pacritinib-treated macrophages) was “caspase 3 activation, loss of mitochondrial membrane potential, and changes in cell morphology”.

For `N#CC[C@H](C1CCCC1)n1cc(-c2ncnc3[nH]ccc23)cn1` [ruxolitinib], the IC50 (CSF-1R [3]) is listed as roughly 1 µM and the NLC survival (nurse-like cells (NLC)) is listed as “modest”.
